Measured values published in ChEMBL document CHEMBL4325875, “Computer-aided design, synthesis and biological characterization of novel inhibitors for PKMYT1” (Eur J Med Chem, 2019).

What was measured:
[1] = target: T1, Membrane-associated tyrosine- and threonine-specific cdc2-inhibitory kinase (Homo sapiens) (UniProt Q99640); assay: Displacement of (6-FAM)KI(pY)VV from PKMYT1 kinase domain (unknown origin) at 20 uM by fluorescence polarization binding assay relative to control
T1 sequence (whole entry): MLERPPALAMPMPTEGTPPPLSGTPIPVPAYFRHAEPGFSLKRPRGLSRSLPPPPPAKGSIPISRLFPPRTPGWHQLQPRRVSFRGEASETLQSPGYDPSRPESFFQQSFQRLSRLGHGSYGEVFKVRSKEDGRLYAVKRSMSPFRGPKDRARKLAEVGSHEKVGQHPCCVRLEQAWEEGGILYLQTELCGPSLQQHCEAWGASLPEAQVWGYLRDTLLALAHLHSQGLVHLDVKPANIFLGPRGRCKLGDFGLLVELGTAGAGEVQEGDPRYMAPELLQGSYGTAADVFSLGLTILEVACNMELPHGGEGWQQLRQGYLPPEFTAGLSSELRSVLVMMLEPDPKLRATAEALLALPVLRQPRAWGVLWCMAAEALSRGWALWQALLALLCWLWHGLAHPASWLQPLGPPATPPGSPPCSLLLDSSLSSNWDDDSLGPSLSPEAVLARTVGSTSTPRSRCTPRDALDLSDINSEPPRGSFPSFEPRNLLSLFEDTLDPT
Summary of the method: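 PKMYT1 kinase domain (recombinantly expressed and purified) used in a fluorescence anisotropy binding assay with a fluorescently labelled ATP-competitive tracer. Each compound screened at 20 μM in triplicate. Dasatinib 10 μM served as inhibitory control and 1% DMSO as vehicle control. Compounds giving >60% tracer displacement were retested at 20 and 5 μM in triplicate.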

[2] = target: T2, Membrane-associated tyrosine- and threonine-specific cdc2-inhibitory kinase (Homo sapiens, UniProt Q99640); assay: Displacement of (6-FAM)KI(pY)VV from full length PKMYT1 (unknown origin) by fluorescence polarization immuno assay
T2 sequence (Q99640 whole entry): T1 sequence (whole entry)
Summary of the method: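 Full-length PKMYT1, expressed and purified, was tested in the fluorescence polarization-based activity assay (FPIA) to give IC50 and Ki. Controls were 10 μM dasatinib and 1% DMSO. Anisotropy r was calculated, and Δr was taken as the difference between the PKMYT1 reaction and the reaction without PKMYT1. Data are given as means ± SEM.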

[3] = target: T2, Membrane-associated tyrosine- and threonine-specific cdc2-inhibitory kinase; assay: […] from PKMYT1 kinase domain (unknown origin) by fluorescence polarization binding assay

inhibition [1] [%]	IC50 [2] [nM]	IC50 [3] [nM]	Ki [3] [nM]	Structure (SMILES)
39.7	–	–	–	COc1ccc(Nc2nc(Nc3ccc(N4CCOCC4)cc3)ncc2OC)cc1O
74.8	–	–	–	COc1cnc(Nc2ccc(N3CCOCC3)cc2)nc1Nc1cccc(O)c1
100	1550	6030	–	CSc1cnc(Nc2ccc(N3CCOCC3)cc2)nc1Nc1cccc(O)c1
27	–	–	–	COc1ccc(Nc2nc(Nc3ccc(N4CCOCC4)cc3)ncc2Br)cc1O
< 10	–	–	–	Cc1ccc(Nc2nc(Nc3ccc(N4CCOCC4)cc3)ncc2OCc2ccccc2)cc1O
< 10	–	–	–	Cc1cnc(Nc2ccc(N3CCOCC3)cc2)nc1Nc1cc(O)ccc1Cl

The next lines start with the molecule.

Structure (SMILES)	inhibition [1] [%]	IC50 [2] [nM]	IC50 [3] [nM]	Ki [3] [nM]
Oc1ccc(Cl)c(Nc2nc(Nc3ccc(N4CCOCC4)cc3)ncc2Cl)c1	< 10	–	–	–
Cc1cnc(Nc2ccc(N3CCOCC3)cc2)nc1Nc1cccc(O)c1	< 10	–	–	–
COc1cnc(Nc2ccc(N3CCOCC3)cc2)nc1Nc1ccc(C)c(O)c1	100	309	9330	–
CNC(=O)c1ccccc1Nc1nc(Nc2ccc(N3CCOCC3)cc2)ncc1OC	100	955	6310	–
Oc1cccc(Nc2nc(Nc3ccc(N4CCOCC4)cc3)nc3c2SCC3)c1	< 10	–	–	–
Cc1ccc(Nc2nc(Nc3ccc(N4CCOCC4)cc3)ncc2Br)cc1O	26.7	–	–	–
Cc1cc(Nc2ncc3cc(-c4c(Cl)cccc4Cl)c(=O)n(C)c3n2)ccc1F	–	–	–	1350
Oc1cccc(Nc2nc(Nc3ccc(N4CCOCC4)cc3)ncc2Cl)c1	75	617	6030	–
Oc1cccc(Nc2nc(Nc3ccc(N4CCOCC4)cc3)ncc2Br)c1	21.1	–	–	–
CSc1cnc(Nc2ccc(N3CCOCC3)cc2)nc1Nc1cc(C)ccc1Cl	13	–	–	–
